In article PMC9291769 (Chemmedchem, 2021):

Experiments:
A375 cells = experiment: MTT cell viability assay; assay type: cell-based, human; conditions: 48 h
Outline: (§1)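 A375 cells were kept in high-glucose DMEM with 10% heat-inactivated FBS, 2 mM L-glutamine and pen/strep. Cells were seeded at 0.5×10^5/well and exposed to 10 µM test compound for 48 h at 37 °C, 5% CO₂, then given MTT. Viability = 100(x−y)/(z−y), where x, y and z are absorbance of treated, resting and untreated cells. Mean ± SD, ≥3 experiments in triplicate.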

IDO1 = IDO1 (Homo sapiens, UniProt P14902); experiment: Cellular IDO1 inhibition; assay type: cell-based; conditions: A375 cell line, IFN-γ, 48 h; for IDO cellular assay inhibition [%] @ 10 μM±SD: L-Kyn by HPLC; for IC50: IC50±SD [μM]
Outline: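 A375 cells (0.5×10^5/well) were grown overnight, then given test compound (serial dilutions 0.01–30 µM, or single 10 µM) with human IFN-γ (500 U/mL final) and 0.1% DMSO for 48 h. Medium was deproteinized with 20% CCl₃COOH. L-Kyn was quantified by C18 HPLC at 330 nm against a calibration curve; % inhibition was taken versus basal levels. IC50s came from concentration-response curves, ≥3 experiments in triplicate.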

MTT cell viability assay = assay type: cell-based, human; conditions: human, A375 cells, Cell viability [%] @ 10 μM±SD
Outline: as §1

TDO (P1.TDO) = TDO (P1.TDO) (Homo sapiens, UniProt P48775); experiment: IDO1 and TDO selectivity assay, P1.TDO cells; assay type: cell-based; conditions: 10 μM, 16 h
Outline: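 Mouse mastocytoma P815-derived P1.HTR cells, stably electroporated with a human TDO plasmid and selected in puromycin, grown in IMDM with 1 mM glutamine and penicillin/streptomycin, used at ≤10th passage. Cells incubated 16 h with 10 μM test compound; DMSO vehicle as control. Supernatant L-Kyn measured by HPLC-UV (C18 column) against a calibration curve, detection limit 0.05 μM. Triplicate.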

[1] = In vitro metabolic stability in rat liver S9 fraction; assay type: in vitro ADME; conditions: rat liver S9 with NADPH, 5 μM substrate, 37 °C
Outline: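 Pooled male Sprague Dawley rat liver S9 (1.5 mg/mL final protein) was used in 50 mM Tris pH 7.4 with 3.3 mM MgCl₂, 1.3 mM β-NADP, 3.3 mM glucose 6-phosphate, 0.4 U/mL G6PDH and 1% acetonitrile. Test compound was 5 µM, shaken 60 min at 37 °C. Controls lacked S9 or cofactors. Reactions were stopped with ice-cold acetonitrile and centrifuged; residual substrate was measured.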

[2] = test system: CYP (aminopyrine N-demethylase activity); experiment: CYP inhibition: aminopyrine N-demethylase assay in rat liver microsomes; assay type: in vitro ADME; conditions: rat liver microsomes, 1, 10 and 100 μM
Outline: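 Aminopyrine N-demethylation by rat liver microsomes, with inhibition read as the […] after aminopyrine incubation. Ketoconazole served as the reference CYP inhibitor.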

Chain of IDO1 (P14902 whole entry): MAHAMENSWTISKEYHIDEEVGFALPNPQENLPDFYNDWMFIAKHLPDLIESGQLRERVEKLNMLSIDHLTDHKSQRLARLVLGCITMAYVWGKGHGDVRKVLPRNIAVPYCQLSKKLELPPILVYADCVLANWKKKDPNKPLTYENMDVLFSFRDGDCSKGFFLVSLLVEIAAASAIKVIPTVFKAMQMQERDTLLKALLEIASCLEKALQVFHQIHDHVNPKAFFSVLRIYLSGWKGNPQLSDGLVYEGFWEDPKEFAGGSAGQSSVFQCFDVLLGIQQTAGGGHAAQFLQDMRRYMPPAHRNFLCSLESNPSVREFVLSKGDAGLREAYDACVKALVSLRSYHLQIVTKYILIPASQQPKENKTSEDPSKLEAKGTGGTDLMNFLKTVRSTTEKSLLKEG
Chain of TDO (P1.TDO) (P48775 whole entry): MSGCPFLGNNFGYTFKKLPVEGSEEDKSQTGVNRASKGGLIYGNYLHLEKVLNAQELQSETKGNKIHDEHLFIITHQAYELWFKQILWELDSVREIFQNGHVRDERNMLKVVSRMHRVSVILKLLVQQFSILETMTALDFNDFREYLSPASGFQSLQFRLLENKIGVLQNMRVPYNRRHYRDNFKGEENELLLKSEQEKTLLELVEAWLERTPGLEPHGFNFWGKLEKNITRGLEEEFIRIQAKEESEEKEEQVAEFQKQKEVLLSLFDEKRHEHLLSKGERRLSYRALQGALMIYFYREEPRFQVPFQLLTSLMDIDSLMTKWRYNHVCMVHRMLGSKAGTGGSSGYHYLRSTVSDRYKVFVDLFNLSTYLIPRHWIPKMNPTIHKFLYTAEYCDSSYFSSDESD

2‐Methyl‐3‐((pyridin‐3‐ylmethyl)amino)‐N‐((6‐(trifluoromethyl)‐[1,2,4]triazolo[4,3‐a]pyridin‐3‐yl)methyl)benzamide [Compound 11]
Cell viability [%] @ 10 μM±SD (A375 cells): 91±12.7% | IDO cellular assay inhibition [%] @ 10 μM±SD (IDO1): 22±5%

O=C(NCc1nnc2ccc(C(F)(F)F)cn12)c1ccc(O)c(Br)c1 [Compound 12, 3‐Bromo‐4‐hydroxy‐N‐((6‐(trifluoromethyl)‐[1,2,4]triazolo[4,3‐a]pyridin‐3‐yl)methyl)benzamide]
viability at 48 h, 10 μM (MTT cell viability assay): 92 ± 12%

O=C(NCc1nnc2ccc(C(F)(F)F)cn12)c1cc(Br)c(O)cc1O [Compound 13, 5‐Bromo‐2,4‐dihydroxy‐N‐((6‐(trifluoromethyl)‐[1,2,4]triazolo[4,3‐a]pyridin‐3‐yl)methyl)benzamide]
viability at 48 h, 10 μM (MTT cell viability assay): 94 ± 2.8%

Cc1ccc(Br)c(C)c1C(=O)NCc1nnc2ccc(C(F)(F)F)cn12 [Compound 14, 3‐Bromo‐2,6‐dimethyl‐N‐((6‐(trifluoromethyl)‐[1,2,4]triazolo[4,3‐a]pyridin‐3‐yl)methyl)benzamide]
viability at 48 h, 10 μM (MTT cell viability assay): 100%

O=C(NCc1nnc2ccc(C(F)(F)F)cn12)c1c(F)ccc(Cl)c1Cl [Compound 15, 2,3‐Dichloro‐6‐fluoro‐N‐((6‐(trifluoromethyl)‐[1,2,4]triazolo[4,3‐a]pyridin‐3‐yl)methyl)benzamide]
viability at 48 h, 10 μM (MTT cell viability assay): 100 ± 0.7%

COc1cc(F)c(C(=O)NCc2nnc3ccc(C(F)(F)F)cn23)c(F)c1 [Compound 16, 2,6‐Difluoro‐4‐methoxy‐N‐((6‐(trifluoromethyl)‐[1,2,4]triazolo[4,3‐a]pyridin‐3‐yl)methyl)benzamide]
viability at 48 h, 10 μM (MTT cell viability assay): 100 ± 5.2%

COc1cc(C)c(C(=O)NCc2nnc3ccc(C(F)(F)F)cn23)c(C)c1 [Compound 17, 4‐Methoxy‐2,6‐dimethyl‐N‐((6‐(trifluoromethyl)‐[1,2,4]triazolo[4,3‐a]pyridin‐3‐yl)methyl)benzamide]
viability at 48 h, 10 μM (MTT cell viability assay): 89 ± 9.2%

O=C(NCc1nnc2ccc(C(F)(F)F)cn12)c1cc(-c2ccc(F)cc2)ccc1F [Compound 18, 4,4′‐Difluoro‐N‐((6‐(trifluoromethyl)‐[1,2,4]triazolo[4,3‐a]pyridin‐3‐yl)methyl)‐[1,1′‐biphenyl]‐3‐carboxamide]
viability at 48 h, 10 μM (MTT cell viability assay): 88 ± 16.8%

N#Cc1ccc(-c2ccc(F)c(C(=O)NCc3nnc4ccc(C(F)(F)F)cn34)c2)cc1 [Compound 19, 4′‐Cyano‐4‐fluoro‐N‐((6‐(trifluoromethyl)‐[1,2,4]triazolo[4,3‐a]pyridin‐3‐yl)methyl)‐[1,1′‐biphenyl]‐3‐carboxamide]
viability at 48 h, 10 μM (MTT cell viability assay): 97 ± 2.1%

Cc1ccccc1-c1ccc(F)c(C(=O)NCc2nnc3ccc(C(F)(F)F)cn23)c1 [Compound 20, 4‐Fluoro‐2′‐methyl‐N‐((6‐(trifluoromethyl)‐[1,2,4]triazolo[4,3‐a]pyridin‐3‐yl)methyl)‐[1,1′‐biphenyl]‐3‐carboxamide]
viability at 48 h, 10 μM (MTT cell viability assay): 100%

COc1ccc(-c2ccc(F)c(C(=O)NCc3nnc4ccc(C(F)(F)F)cn34)c2)cc1 [Compound 21, 4‐Fluoro‐4′‐methoxy‐N‐((6‐(trifluoromethyl)‐[1,2,4]triazolo[4,3‐a]pyridin‐3‐yl)methyl)‐[1,1′‐biphenyl]‐3‐carboxamide]
viability at 48 h, 10 μM (MTT cell viability assay): 78 ± 4.2%

Cc1ccc(-c2cccc(C(=O)NCc3nnc4ccc(C(F)(F)F)cn34)c2)cc1 [Compound 22, 4′‐Methyl‐N‐((6‐(trifluoromethyl)‐[1,2,4]triazolo[4,3‐a]pyridin‐3‐yl)methyl)‐[1,1′‐biphenyl]‐3‐carboxamide]
viability at 48 h, 10 μM (MTT cell viability assay): 93 ± 9.8%

Cc1ccc(-c2ccc(F)c(C(=O)NCc3nnc4ccc(C(F)(F)F)cn34)c2)cc1C [Compound 24, 4‐Fluoro‐3′,4′‐dimethyl‐N‐((6‐(trifluoromethyl)‐[1,2,4]triazolo[4,3‐a]pyridin‐3‐yl)methyl)‐[1,1′‐biphenyl]‐3‐carboxamide]
viability at 48 h, 10 μM (MTT cell viability assay): 95 ± 7.2% | Kyn levels in P1.TDO cells (TDO (P1.TDO)): not able to induce a reduction of Kyn levels in P1.TDO | Residual peak area after RLS9 incubation (60 min) [1]: higher than 99% | IC50 (IDO1): 2 ± 0.3 µM

COc1ccc(-c2ccc(F)c(C(=O)NCc3nnc4ccc(C(F)(F)F)cn34)c2)cc1OC [Compound 25, 4‐Fluoro‐3′,4′‐dimethoxy‐N‐((6‐(trifluoromethyl)‐[1,2,4]triazolo[4,3‐a]pyridin‐3‐yl)methyl)‐[1,1′‐biphenyl]‐3‐carboxamide]
viability at 48 h, 10 μM (MTT cell viability assay): 94 ± 2.1% | Kyn levels in P1.TDO cells (TDO (P1.TDO)): not able to induce a reduction of Kyn levels in P1.TDO | Residual peak area after RLS9 incubation (60 min) [1]: higher than 99% | CYP inhibition (aminopyrine N-demethylase activity) [2]: low inhibition at 10 and 100 μM | IC50 (IDO1): 1.4 ± 0.5 µM

O=C(NCc1nnc2ccc(Cl)cn12)c1cccc2cn[nH]c12 [Compound 30, N‐((6‐Chloro‐[1,2,4]triazolo[4,3‐a]pyridin‐3‐yl)methyl)‐1H‐indazole‐7‐carboxamide]
viability at 48 h, 10 μM (MTT cell viability assay): 98 ± 7.4%

COc1ccc(-c2ccc(F)c(C(=O)NCc3nnc4ccc(Cl)cn34)c2)cc1OC [Compound 32, N‐((6‐Chloro‐[1,2,4]triazolo[4,3‐a]pyridin‐3‐yl)methyl)‐4‐fluoro‐3′,4′‐dimethoxy‐[1,1′‐biphenyl]‐3‐carboxamide]
viability at 48 h, 10 μM (MTT cell viability assay): 98 ± 9.3%

O=C(NCc1nnc2ccc3ccccc3n12)c1cccc2cn[nH]c12 [Compound 37, N‐([1,2,4]Triazolo[4,3‐a]quinolin‐1‐ylmethyl)‐1H‐indazole‐7‐carboxamide]
viability at 48 h, 10 μM (MTT cell viability assay): 100 ± 4.1% | IC50 (IDO1): 6.9 ± 0.8 µM

O=C(NCc1nnc2ccc3ccccc3n12)c1ccc(O)c(Br)c1 [Compound 38, N‐([1,2,4]Triazolo[4,3‐a]quinolin‐1‐ylmethyl)‐3‐bromo‐4‐hydroxybenzamide]
viability at 48 h, 10 μM (MTT cell viability assay): 95 ± 7.1% | Kyn levels in P1.TDO cells (TDO (P1.TDO)): not able to induce a reduction of Kyn levels in P1.TDO | CYP inhibition (aminopyrine N-demethylase activity) [2]: did not significantly inhibit CYP at the tested concentrations | IC50 (IDO1): 0.9 ± 0.02 µM

COc1cc(C)c(C(=O)NCc2nnc3ccc4ccccc4n23)c(C)c1 [Compound 39, N‐([1,2,4]Triazolo[4,3‐a]quinolin‐1‐ylmethyl)‐4‐methoxy‐2,6‐dimethylbenzamide]
viability at 48 h, 10 μM (MTT cell viability assay): 94 ± 6.3% | Kyn levels in P1.TDO cells (TDO (P1.TDO)): not able to induce a reduction of Kyn levels in P1.TDO | Residual peak area after RLS9 incubation (60 min) [1]: higher than 99% | IC50 (IDO1): 1.8 ± 0.2 µM

COc1ccc(-c2ccc(F)c(C(=O)NCc3nnc4ccc5ccccc5n34)c2)cc1 [Compound 40, N‐([1,2,4]triazolo[4,3‐a]quinolin‐1‐ylmethyl)‐4‐fluoro‐4′‐methoxy‐[1,1′‐biphenyl]‐3‐carboxamide]
viability at 48 h, 10 μM (MTT cell viability assay): 97 ± 3.8% | Residual peak area after RLS9 incubation (60 min) [1]: higher than 99% | IC50 (IDO1): 3.4 ± 0.3 µM

O=C(NCc1nnc2ccccn12)c1cccc2cn[nH]c12 [Compound 42, N‐([1,2,4]Triazolo[4,3‐a]pyridin‐3‐ylmethyl)‐1H‐indazole‐7‐carboxamide]
viability at 48 h, 10 μM (MTT cell viability assay): 100%

O=C(NCc1cccc2ccccc12)c1cccc2cn[nH]c12 [Compound 44, N‐(Naphthalen‐1‐ylmethyl)‐1H‐indazole‐7‐carboxamide]
viability at 48 h, 10 μM (MTT cell viability assay): 99 ± 1%

CC(=O)N1CCN(c2ccc(OCC3COC(Cn4ccnc4)(c4ccc(Cl)cc4Cl)O3)cc2)CC1 (stereo not drawn) [ketoconazole, reference compound]
CYP inhibition (aminopyrine N-demethylase activity) [2]: strong inhibition of CYP

N‐((6‐(Trifluoromethyl)‐[1,2,4]triazolo[4,3‐a]pyridin‐3‐yl)methyl)‐9H‐fluorene‐4‐carboxamide [Compound 10]
Cell viability [%] @ 10 μM±SD (A375 cells): 90±14.8% | IDO cellular assay inhibition [%] @ 10 μM±SD (IDO1): 34±1%
